The subject of data set [1] is NALM-6 (leukemia lymphoblastic). The note with it: read-out: Cell culture IC50; NALM-6, referential compounds; cited from earlier work.
The test system of data set [2] is HL-60 (leukemia promyelocytic). The note with it: read-out: Cell culture IC50; HL-60, referential compounds; cited from earlier work.
The test system of data set [3] is WM-115 (human melanoma). The note with it: read-out: Cell culture IC50; WM-115, referential compounds; cited from earlier work.
Another data set deals with P. aeruginosa ATCC 25619. Briefly: MIC and MBC by broth microdilution, subculture on agar. The note with it: Pseudomonas aeruginosa, ATCC25619. It is filed as cell-based. The procedure, abridged: (§1)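 EUCAST broth microdilution used Mueller-Hinton broth for bacteria and phenol-red-free RPMI-1640 for Candida. Test compound ran at a final 31.2–1000 μg ml−1, from 80 mg ml−1 DMSO stocks, with DMSO ≤1.25%. […] For MBC/MFC, 10 μl from the MIC, 2× and 4× MIC wells was plated on agar for 24 h at 37 °C. Done in duplicate, 2 sets.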
(In general: Broth dilution looks for growth in wells or tubes with falling amounts of substance.)

For data set [4], the system named is NALM-6 (leukemia lymphoblastic). Briefly: Anticancer activity, MTT assay. Type of data set: cell-based, human. The note with it: for IC50: Homo sapiens, NALM-6, 48 h, read-out: Cell culture IC50; for anticancer activity in words: NALM-6. The method in brief: (§2)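 Human leukaemia (HL-60, NALM-6) or melanoma (WM-115) cells were exposed to the test compound for 46 h, then given MTT for a further 2 h. Fresh DMSO stocks were diluted in complete medium, with DMSO ≤0.2%. Untreated cells served as control. IC50 was taken from concentration–response curves, as mean ± SD of 4 experiments.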
Background: Tetrazolium assays rely on reduction of a dye to a coloured formazan, in cell work by metabolically active cells.

The subject of data set [5] is HL-60 (leukemia promyelocytic). The experiment in a line: Anticancer activity, MTT assay. Type of data set: cell-based, human. The note with it: for IC50: Homo sapiens, HL-60, 48 h, read-out: Cell culture IC50; for anticancer activity in words: HL-60. The method in brief: as §2
Data set [6] relates to Supercoiled plasmid pUC57 DNA. Briefly: Cleavage of pUC57 DNA, agarose gel electrophoresis. It is filed as biochemical. The note with it: 37 °C, 24 h, pH 7.2, gel electrophoresis. The procedure, abridged:
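Supercoiled pUC57 plasmid (4634 bp) in 10 mM Tris–HCl/50 mM NaCl, pH 7.2, was incubated with the test compound (50, 100, 200, 300, 400 μM) at 37 °C for 24 h. Samples ran on 1% agarose at 75 V in TAE, were stained with Midori green and imaged under UV. Band intensities gave the fraction of each DNA form. Control was DNA with matching DMSO in buffer. Done in triplicate.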

Data set [7] deals with WM-115 (human melanoma). The experiment in a line: Anticancer activity, MTT assay. It is filed as cell-based. The note with it: for IC50: Homo sapiens, WM-115, 48 h, read-out: Cell culture IC50. The method in brief: as §2
In a further data set the test system is E. faecalis ATCC 29212. Briefly: MIC and MBC by broth microdilution, subculture on agar. Type of data set: cell-based, Enterococcus faecalis. The note with it: for MBC/MFC: second line per compound, subculture on agar 24 h, 37 °C; for MIC: Enterococcus faecalis, ATCC29212. The method in brief: as §1
Data set [8] concerns S. epidermidis ATCC 12228. Described as above. The note with it: for MIC: Staphylococcus epidermidis, ATCC12228. Type of data set: cell-based, Staphylococcus epidermidis. The method in brief: as §1
For another data set, the system named is C. albicans ATCC 10231. The experiment in a line: MIC and MFC by broth microdilution, subculture on agar. The note with it: for MBC/MFC: C. albicans ATCC 10231, second line per compound, subculture on agar 24 h, 37 °C; for MIC: Candida albicans, ATCC10231. It is filed as cell-based, Candida albicans. The procedure, abridged: as §1
For the next data set, the system named is P. vulgaris ATCC 8427. Briefly: MIC and MBC by broth microdilution, subculture on agar. The note with it: for MBC/MFC: P. vulgaris ATCC 8427, second line per compound, subculture on agar 24 h, 37 °C; for MIC: Proteus vulgaris, ATCC8427. It is filed as cell-based, Proteus vulgaris. The method in brief:
as §1

In a further data set the test system is S. aureus ATCC 29213. The description is as above. The note with it: for MBC/MFC: S. aureus ATCC 29213, second line per compound, subculture on agar 24 h, 37 °C; for MIC: Staphylococcus aureus, ATCC29213. Type of data set: cell-based, Staphylococcus aureus. The procedure, abridged: as §1
Data set [9] concerns human foreskin fibroblasts HFF-1 (ATCC-SCRC-1041). Briefly: Cytotoxicity on normal fibroblasts, MTT reduction assay. It is filed as cell-based. The note with it: for metabolic activity higher than untreated control cells: HFF-1, low concentrations 3.9–31.2 μM. The procedure, abridged:
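HFF-1 fibroblasts were seeded at 1 × 10^5/well in DMEM with 15% FCS and pen/strep and grown 48 h (37 °C, 5% CO2). They were exposed 24 h to the test compound (25 mM DMSO stocks; final 3.9–500 μM). Cells were washed and given MTT (1.5 mg ml−1) for 2 h. Formazan was dissolved overnight in 20% SDS in DMF/water and read at 550 nm. Viability is relative to 2% DMSO control; IC50 came from trend-line equations. Two experiments, duplicates each.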

Values after ≈ are worked out from the molar mass of the structure shown. Read-outs that look alike come from different tables or passages of the source.

This is an account of results in paper PMC9075995 (RSC Advances, 2019).

A word on the IC50: it is the point on the concentration scale where inhibition reaches its midpoint. In general, MIC refers to the smallest concentration in the dilution series that meets the test's criterion for growth inhibition. Lower therefore signals a more susceptible organism.

Take `N.N.[Cl][Pt][Cl]` [Cisplatin]: the values for the IC50 (in data set [1]; in data set [2]; in the data set on WM-115 (human melanoma) [3]) were 0.7 ± 0.3 µM, 0.8 ± 0.1 µM and 18.2 ± 4.3 µM, respectively.

Consider `Cc1cc(O)n(C(N)=S)n1` [Compound 1d, 1-[amino(thioxo)methyl]-5-hydroxy-3-methyl-1H-pyrazole], for which the MIC is greater than 1000 µg/mL against P. aeruginosa ATCC 25619; 250 µg/mL (≈ 1.59 mM) in the data set on E. faecalis ATCC 29212; 250 µg/mL (≈ 1.59 mM) in [8]; greater than 1000 µg/mL with C. albicans ATCC 10231; greater than 1000 µg/mL in the data set with P. vulgaris ATCC 8427; 1000 µg/mL (≈ 6.36 mM) in the data set on S. aureus ATCC 29213. Moreover, the results for the IC50 (in data set [4]; in data set [5]; in the data set with WM-115 (human melanoma) [7]) were 615 ± 60.9 µM, 779 ± 125 µM and 90.9 ± 10.2 µM, respectively. In addition, the “effect on supercoiled plasmid DNA (cleavage of Form I)” value (“effect on supercoiled plasmid DNA” for short) in data set [6] is “did not affect the DNA”. Further, the MBC/MFC in the data set with E. faecalis ATCC 29212 (E. faecalis ATCC 29212), against C. albicans ATCC 10231, in the data set with P. vulgaris ATCC 8427 and against S. aureus ATCC 29213 was greater than 1000 µg/mL each time.

`N.N.O=C([O-])C1(C(=O)[O-])CCC1.[Pt+2]` [Carboplatin]: the IC50 was 0.7 ± 0.2 µM in [1], 4.3 ± 1.3 µM in data set [2] and 422 ± 50.2 µM with WM-115 (human melanoma) [3].

Turning to `Cc1cc(C)n(C(N)=S)n1` [Compound 1a, 1-[amino(thioxo)methyl]-3,5-dimethyl-1H-pyrazole], the MIC (in the data set on P. aeruginosa ATCC 25619; against E. faecalis ATCC 29212; in data set [8]; against C. albicans ATCC 10231; in the data set on P. vulgaris ATCC 8427; with S. aureus ATCC 29213) was greater than 1000 µg/mL in each case. For the same compound, the IC50 in data set [4] was 569 ± 21.9 µM; in data set [5], 584 ± 84.3 µM; in the data set with WM-115 (human melanoma) [7], greater than 1000 µM. Further, in [6], the “effect on supercoiled plasmid DNA” value is given as “did not affect the DNA”. For the same compound, the MBC/MFC in the data set on E. faecalis ATCC 29212 (E. faecalis ATCC 29212), against C. albicans ATCC 10231, against P. vulgaris ATCC 8427 and with S. aureus ATCC 29213 was greater than 1000 µg/mL in each case.

For `Cc1cc(C)n(C(N)=S)n1.Cc1ccc(C(C)C)cc1.[Cl][Ru][Cl]` [Compound 2a], the “metabolic activity higher than untreated control cells” value in data set [9] was 39–45%. Further, the “effect on supercoiled plasmid DNA” value in data set [6] was “no influence”. Besides, the MBC/MFC in the data set on E. faecalis ATCC 29212 (E. faecalis ATCC 29212) is 125 µg/mL; in the data set on P. vulgaris ATCC 8427, greater than 1000 µg/mL; in the data set with S. aureus ATCC 29213, 125 µg/mL.

As to “[(η^6-p-cymene)Ru(1-[amino(thioxo)methyl]-5-hydroxy-3-methyl-1H-pyrazole) Cl2 [Compound 2d]”, the “anticancer activity in words” value in data set [4] and in data set [5] was “inactive” in each case. Moreover, the “viability of HFF-1 cells” value in data set [9] (HFF-1, 24 h, over tested range 3.9–500 μM) was no less than 80%. The “effect on supercoiled plasmid DNA” value in data set [6] was “cleavage the DNA Form I into Form II and Form III”. The “activity stronger than cisplatin (fold, from IC50 values)” value in the data set with WM-115 (human melanoma) [7] (WM-115) is given as “above 2 fold”. Further, the MBC/MFC in the data set on E. faecalis ATCC 29212 (E. faecalis ATCC 29212) was 1000 µg/mL; against C. albicans ATCC 10231, greater than 1000 µg/mL; in the data set on P. vulgaris ATCC 8427 it was 1000 µg/mL; in the data set with S. aureus ATCC 29213 it was 500 µg/mL.

On to `NC(=S)n1nc(-c2ccccc2)cc1O` [Compound 1c, 1-[amino(thioxo)methyl]-5-hydroxy-3-phenyl-1H-pyrazole], for which the MIC against P. aeruginosa ATCC 25619 is greater than 1000 µg/mL; against E. faecalis ATCC 29212, 500 µg/mL (≈ 2.28 mM); in data set [8], 62.5 µg/mL (≈ 0.285 mM); with C. albicans ATCC 10231, greater than 1000 µg/mL; against P. vulgaris ATCC 8427 it was greater than 1000 µg/mL; with S. aureus ATCC 29213, 1000 µg/mL (≈ 4.56 mM). Besides, the IC50 in data set [4] came to 152 ± 26.7 µM; in data set [5], 618 ± 32 µM; with WM-115 (human melanoma) [7] it was 752 ± 118 µM. Further, the MBC/MFC in the data set on E. faecalis ATCC 29212 (E. faecalis ATCC 29212), with C. albicans ATCC 10231, against P. vulgaris ATCC 8427 and with S. aureus ATCC 29213 was greater than 1000 µg/mL in each case.

For the compound `CCc1cc(CC)n(C(N)=S)n1` [Compound 1b, 1-[amino(thioxo)methyl]-3,5-diethyl-1H-pyrazole], the MIC was greater than 1000 µg/mL in the data set on P. aeruginosa ATCC 25619; greater than 1000 µg/mL in the data set on E. faecalis ATCC 29212; greater than 1000 µg/mL in [8]; 1000 µg/mL (≈ 5.46 mM) against C. albicans ATCC 10231; 1000 µg/mL (≈ 5.46 mM) in the data set with P. vulgaris ATCC 8427; 1000 µg/mL (≈ 5.46 mM) in the data set on S. aureus ATCC 29213. The IC50 in data set [4] is 469 ± 44.4 µM; in data set [5] it was 506 ± 47.1 µM; in the data set with WM-115 (human melanoma) [7] it was 481 ± 39.4 µM. Moreover, in [6], the “effect on supercoiled plasmid DNA” value is reported as “did not affect the DNA”. Also, the MBC/MFC was greater than 1000 µg/mL against E. faecalis ATCC 29212 (E. faecalis ATCC 29212), 1000 µg/mL (≈ 5.46 mM) against C. albicans ATCC 10231, 1000 µg/mL (≈ 5.46 mM) against P. vulgaris ATCC 8427 and greater than 1000 µg/mL with S. aureus ATCC 29213.

As for `Cc1ccc(C(C)C)cc1.Cc1ccc(C(C)C)cc1.[Cl][Ru][Cl].[Cl][Ru][Cl]` [Dimer, dichloro(p-cymene)ruthenium(II)dimer, reference compound], the “anticancer activity in words” value (in data set [4]; in data set [5]; with WM-115 (human melanoma) [7] (WM-115)) was “inactive” each time. Also, in data set [6], the “effect on supercoiled plasmid DNA” value is “no effect”. The MBC/MFC against E. faecalis ATCC 29212 (E. faecalis ATCC 29212), in the data set on C. albicans ATCC 10231, with P. vulgaris ATCC 8427 and against S. aureus ATCC 29213 was greater than 1000 µg/mL in each case.

With “[(η^6-p-cymene)Ru(1-[amino(thioxo)methyl]-5-hydroxy-3-phenyl-1H-pyrazole)Cl2 [Compound 2c]”, the “effect on supercoiled plasmid DNA” value in data set [6] is on record as “no influence”. Further, the figures for the “activity (MIC) stronger than ligand 1c” value (in the data set with E. faecalis ATCC 29212 (E. faecalis ATCC 29212); in data set [8] (S. epidermidis ATCC 12228)) were greater than 16 fold and “more than 2 fold”, respectively. Moreover, the MBC/MFC was less than 31.2 µg/mL against E. faecalis ATCC 29212 (E. faecalis ATCC 29212), greater than 1000 µg/mL with C. albicans ATCC 10231, greater than 1000 µg/mL in the data set on P. vulgaris ATCC 8427 and 62.5 µg/mL with S. aureus ATCC 29213.

Take “[(η^6-p-cymene)Ru(1-[amino(thioxo)methyl]-3,5-diethyl-1H-pyrazole)Cl2 [Compound 2b]”: in [9], the “metabolic activity higher than untreated control cells” value is listed as 39–45%. Also, the “effect on supercoiled plasmid DNA” value in data set [6] is “cleavage the DNA Form I into Form II and Form III”. The MBC/MFC against E. faecalis ATCC 29212 (E. faecalis ATCC 29212) was 62.5 µg/mL; with P. vulgaris ATCC 8427 it was greater than 1000 µg/mL; in the data set on S. aureus ATCC 29213, 125 µg/mL.
